Assay results from ChEMBL document CHEMBL3352173, “Optimization of pyrrolamide topoisomerase II inhibitors toward identification of an antibacterial clinical candidate (AZD5099)” (J Med Chem, 2014).
Values after ≈ are worked out from the molar mass of the structure shown.

How the values were obtained:
[1] = tested on: Staphylococcus aureus; assay: Antibacterial activity against methicillin-sensitive Staphylococcus aureus ARC516 infected in neutropenic CD1 mouse thigh model assessed as decrease in bacterial viable counts at 30 mg/kg, ip after 24 hrs; assay type: functional; conditions: route intraperitoneal
[2] = tested on: Staphylococcus aureus; assay: Antimicrobial activity against Staphylococcus aureus ARC516 by broth microdilution/CLSI method; assay type: functional
[3] = target: T1, ATP-binding cassette sub-family C member 2 (Homo sapiens, UniProt Q92887); assay: Inhibition of ATPase activity of human MRP2 assessed as inorganic phosphate
[4] = tested on: Staphylococcus aureus; assay: Antimicrobial activity against 2 times drug resistance selected Staphylococcus aureus ARC2398-1F by broth microdilution/CLSI method; assay type: functional
[5] = Percentage unbound in rat plasma; assay type: ADME, cell-free
[6] = tested on: Streptococcus pneumoniae; assay: Antibacterial activity against Streptococcus pneumoniae by broth microdilution/CLSI method; assay type: functional; conditions: Streptococcus pneumoniae; read-out: MIC
[7] = tested on: Staphylococcus aureus; assay: Antibacterial activity against methicillin-sensitive Staphylococcus aureus ARC516 infected in ip dosed neutropenic CD1 mouse thigh model assessed as decrease in bacterial viable counts treated for q24; assay type: functional; conditions: ARC516, Thigh muscle
[8] = tested on: Staphylococcus aureus; assay: Antimicrobial activity against 2 times drug resistance selected Staphylococcus aureus ARC2381-3F by broth microdilution/CLSI method; assay type: functional
[9] = tested on: Staphylococcus aureus; assay: Antimicrobial activity against Staphylococcus aureus ARC2381 by broth microdilution/CLSI method; assay type: functional
[10] = tested on: Staphylococcus aureus; assay: Antimicrobial activity against 2 times drug resistance selected Staphylococcus aureus ARC2381-2F by broth microdilution/CLSI method; assay type: functional
[11] = tested on: Staphylococcus aureus; assay: Ratio of MIC for 2 times drug resistance selected Staphylococcus aureus ARC2381-2F to MIC for Staphylococcus aureus ARC2381; assay type: functional
[12] = target: Voltage-gated inwardly rectifying potassium channel KCNH2 (Homo sapiens, UniProt Q12809); assay: Inhibition of human ERG at 100 uM
[13] = tested on: Staphylococcus aureus; assay: Ratio of MIC for 2 times drug resistance selected Staphylococcus aureus ARC516-1F to MIC for Staphylococcus aureus ARC516; assay type: functional
[14] = tested on: Haemophilus influenzae; assay: Antimicrobial activity against Haemophilus influenzae by broth microdilution/CLSI method; assay type: functional; conditions: Haemophilus influenzae; read-out: MIC
[15] = tested on: Enterococcus faecalis; assay: Antimicrobial activity against Enterococcus faecalis by broth microdilution/CLSI method; assay type: functional
[16] = Clearance in CD1 mouse at 10 mg/kg, iv; assay type: ADME, organism-based; set-up: dose 10 mg/kg, route intravenous; conditions: in vivo
[17] = tested on: Staphylococcus aureus; assay: Ratio of MIC for 2 times drug resistance selected Staphylococcus aureus ARC1692-2F to MIC for Staphylococcus aureus ARC1692; assay type: functional
[18] = tested on: Staphylococcus aureus; assay: Antimicrobial activity against 2 times drug resistance selected Staphylococcus aureus ARC1692-1F by broth microdilution/CLSI method; assay type: functional
[19] = tested on: Moraxella catarrhalis; assay: Antimicrobial activity against Moraxella catarrhalis by broth microdilution/CLSI method; assay type: functional; conditions: Moraxella catarrhalis; read-out: MIC
[20] = tested on: Staphylococcus aureus; assay: Antimicrobial activity against 2 times drug resistance selected Staphylococcus aureus ARC516-1F by broth microdilution/CLSI method; assay type: functional
[21] = tested on: Staphylococcus aureus; assay: Antimicrobial activity against Staphylococcus aureus ARC1692 by broth microdilution/CLSI method; assay type: functional
[22] = tested on: Staphylococcus aureus; assay: Antimicrobial activity against methicillin, quinolone-resistant Staphylococcus aureus by broth microdilution/CLSI method; assay type: functional; conditions: Staphylococcus aureus; read-out: MIC
[23] = target: Cytochrome P450 2D6 (Homo sapiens, UniProt P10635); assay: Inhibition of human CYP2D6 at 50 uM; assay type: ADME
[24] = tested on: Staphylococcus aureus; assay: Antibacterial activity against methicillin-sensitive Staphylococcus aureus ARC516 infected in neutropenic CD1 mouse thigh model assessed as decrease in bacterial viable counts at 30 mg/kg, ip q24; assay type: functional; conditions: route intraperitoneal
[25] = target: Cytochrome P450 3A4 (Homo sapiens, UniProt P08684); assay: Inhibition of human CYP3A4 at 50 uM; assay type: ADME
[26] = Clearance in rat at 10 mg/kg, iv; assay type: ADME, organism-based; set-up: dose 10 mg/kg, route intravenous; conditions: in vivo
[27] = target: DNA gyrase subunit B (Staphylococcus aureus, UniProt P0A0K8); assay: Inhibition of ATPase activity of Staphylococcus aureus GyrB
Summary of the method: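 IC50 was determined against S. aureus GyrB in the routine screening assay. The enzyme concentration limits resolution below 10 nM.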

[28] = tested on: Staphylococcus aureus; assay: Antimicrobial activity against methicillin-sensitive Staphylococcus aureus by broth microdilution/CLSI method; assay type: functional; conditions: Staphylococcus aureus; read-out: MIC
[29] = tested on: Staphylococcus aureus; assay: Antimicrobial activity against 2 times drug resistance selected Staphylococcus aureus ARC1692-2F by broth microdilution/CLSI method; assay type: functional
[30] = tested on: Staphylococcus aureus; assay: Ratio of MIC for 2 times drug resistance selected Staphylococcus aureus ARC516-2F to MIC for Staphylococcus aureus ARC516; assay type: functional
[31] = Bioavailability in CD1 mouse at 10 mg/kg, […]; assay type: ADME, organism-based; conditions: in vivo
[32] = Solubility of the compound; assay type: physicochemical
[33] = tested on: Enterococcus faecalis; assay: Antimicrobial activity against vancomycin-resistant Enterococcus faecalis by broth microdilution/CLSI method; assay type: functional
[34] = target: T2, Cytochrome P450 1A2 (Homo sapiens, UniProt P05177); assay: Inhibition of human CYP1A2 at 50 uM; assay type: ADME
T2 sequence (P05177 whole entry): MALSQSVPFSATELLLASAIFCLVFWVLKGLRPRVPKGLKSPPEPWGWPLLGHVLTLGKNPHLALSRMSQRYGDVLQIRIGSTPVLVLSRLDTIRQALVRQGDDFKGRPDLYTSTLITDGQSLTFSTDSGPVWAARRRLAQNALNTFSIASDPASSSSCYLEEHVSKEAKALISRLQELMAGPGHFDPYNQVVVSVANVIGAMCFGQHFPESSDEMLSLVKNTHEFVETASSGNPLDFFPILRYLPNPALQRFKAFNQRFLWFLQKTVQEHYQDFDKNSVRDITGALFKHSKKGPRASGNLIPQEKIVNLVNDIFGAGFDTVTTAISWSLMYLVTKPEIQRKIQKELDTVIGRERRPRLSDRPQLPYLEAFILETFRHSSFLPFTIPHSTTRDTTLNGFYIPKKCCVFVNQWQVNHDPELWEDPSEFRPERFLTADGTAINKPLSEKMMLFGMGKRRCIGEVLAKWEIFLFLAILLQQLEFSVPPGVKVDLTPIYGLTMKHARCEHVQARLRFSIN

[35] = Ratio of MIC for methicillin, quinolone-resistant Staphylococcus aureus to fraction unbound in human plasma; assay type: ADME
[36] = tested on: Staphylococcus aureus; assay: Ratio of MIC for 2 times drug resistance selected Staphylococcus aureus ARC2381-3F to MIC for Staphylococcus aureus ARC2381; assay type: functional
[37] = tested on: Escherichia coli; assay: Antimicrobial activity against wild-type Escherichia coli Eco523 by broth microdilution/CLSI method; assay type: functional; conditions: Escherichia coli, Eco523; read-out: MIC
[38] = Dissociation constant, pKa of the compound; assay type: physicochemical
[39] = tested on: Staphylococcus aureus; assay: Antimicrobial activity against 2 times drug resistance selected Staphylococcus aureus ARC516-2F by broth microdilution/CLSI method; assay type: functional
[40] = tested on: Staphylococcus aureus; assay: Antibacterial activity against methicillin-sensitive Staphylococcus aureus ARC516 infected in ip dosed neutropenic CD1 mouse thigh model assessed as decrease in bacterial viable counts after 24 hrs; assay type: functional, organism-based; conditions: Thigh muscle
[41] = target: T1, ATP-binding cassette sub-family C member 2; assay: Stimulation of ATPase activity of human MRP2 assessed as inorganic phosphate
[42] = tested on: Staphylococcus aureus; assay: Ratio of MIC for 2 times drug resistance selected Staphylococcus aureus ARC1692-1F to MIC for Staphylococcus aureus ARC1692; assay type: functional
[43] = Bioavailability in Wistar rat at 10 mg/kg, […]; assay type: ADME, organism-based; conditions: in vivo

T1 sequence (Q92887 whole entry): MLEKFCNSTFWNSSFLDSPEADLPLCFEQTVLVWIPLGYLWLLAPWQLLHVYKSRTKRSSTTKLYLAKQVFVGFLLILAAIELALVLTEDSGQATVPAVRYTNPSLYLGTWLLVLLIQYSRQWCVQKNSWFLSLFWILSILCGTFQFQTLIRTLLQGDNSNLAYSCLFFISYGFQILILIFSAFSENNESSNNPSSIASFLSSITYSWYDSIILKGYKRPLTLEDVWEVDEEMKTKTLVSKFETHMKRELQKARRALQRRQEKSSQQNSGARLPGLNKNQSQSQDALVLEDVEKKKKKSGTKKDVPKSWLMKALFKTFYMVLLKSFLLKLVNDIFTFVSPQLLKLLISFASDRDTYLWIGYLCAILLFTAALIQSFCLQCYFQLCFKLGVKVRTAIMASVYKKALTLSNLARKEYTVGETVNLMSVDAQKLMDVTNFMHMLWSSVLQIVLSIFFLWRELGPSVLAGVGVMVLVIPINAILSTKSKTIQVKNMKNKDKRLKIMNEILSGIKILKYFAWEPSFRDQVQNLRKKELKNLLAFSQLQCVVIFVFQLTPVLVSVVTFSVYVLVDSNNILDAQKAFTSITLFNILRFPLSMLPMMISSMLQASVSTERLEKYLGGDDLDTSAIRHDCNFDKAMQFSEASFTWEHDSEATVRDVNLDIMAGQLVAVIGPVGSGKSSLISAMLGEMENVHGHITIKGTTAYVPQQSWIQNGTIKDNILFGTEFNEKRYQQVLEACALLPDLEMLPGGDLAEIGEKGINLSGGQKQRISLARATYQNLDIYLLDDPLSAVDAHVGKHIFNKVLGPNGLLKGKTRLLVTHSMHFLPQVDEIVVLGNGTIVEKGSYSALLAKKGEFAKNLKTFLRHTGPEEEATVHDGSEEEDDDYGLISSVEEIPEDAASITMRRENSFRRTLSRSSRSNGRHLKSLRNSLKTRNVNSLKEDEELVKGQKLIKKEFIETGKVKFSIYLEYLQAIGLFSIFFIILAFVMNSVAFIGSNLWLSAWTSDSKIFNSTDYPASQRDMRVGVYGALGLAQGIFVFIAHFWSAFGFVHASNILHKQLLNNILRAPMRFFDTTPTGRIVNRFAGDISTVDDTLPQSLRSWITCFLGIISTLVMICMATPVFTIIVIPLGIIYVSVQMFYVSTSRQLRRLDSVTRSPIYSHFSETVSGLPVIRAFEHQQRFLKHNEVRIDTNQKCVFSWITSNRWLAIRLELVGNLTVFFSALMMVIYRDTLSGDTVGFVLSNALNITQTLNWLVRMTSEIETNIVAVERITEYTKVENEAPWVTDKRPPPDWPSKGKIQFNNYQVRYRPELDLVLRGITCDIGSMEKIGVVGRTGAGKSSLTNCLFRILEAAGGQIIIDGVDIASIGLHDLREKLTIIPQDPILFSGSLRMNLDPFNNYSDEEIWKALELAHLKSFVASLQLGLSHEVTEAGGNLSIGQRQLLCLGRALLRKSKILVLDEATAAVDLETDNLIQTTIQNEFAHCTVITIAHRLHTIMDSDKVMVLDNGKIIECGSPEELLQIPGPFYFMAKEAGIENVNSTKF
Cytochrome P450 3A4, sequence (P08684 whole entry): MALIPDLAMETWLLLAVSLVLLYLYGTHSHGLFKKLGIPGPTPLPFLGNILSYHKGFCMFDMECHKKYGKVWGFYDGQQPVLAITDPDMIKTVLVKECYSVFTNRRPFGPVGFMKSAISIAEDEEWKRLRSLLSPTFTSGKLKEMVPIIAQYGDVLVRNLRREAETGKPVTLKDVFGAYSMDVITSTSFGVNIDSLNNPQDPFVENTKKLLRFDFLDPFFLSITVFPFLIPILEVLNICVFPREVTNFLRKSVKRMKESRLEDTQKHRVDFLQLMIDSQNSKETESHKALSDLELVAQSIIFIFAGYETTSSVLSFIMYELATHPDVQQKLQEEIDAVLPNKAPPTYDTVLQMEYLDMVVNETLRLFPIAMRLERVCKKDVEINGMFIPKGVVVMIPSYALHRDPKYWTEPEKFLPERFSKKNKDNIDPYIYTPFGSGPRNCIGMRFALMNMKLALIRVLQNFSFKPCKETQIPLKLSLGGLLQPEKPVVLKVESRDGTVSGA
Cytochrome P450 2D6, sequence (P10635 whole entry): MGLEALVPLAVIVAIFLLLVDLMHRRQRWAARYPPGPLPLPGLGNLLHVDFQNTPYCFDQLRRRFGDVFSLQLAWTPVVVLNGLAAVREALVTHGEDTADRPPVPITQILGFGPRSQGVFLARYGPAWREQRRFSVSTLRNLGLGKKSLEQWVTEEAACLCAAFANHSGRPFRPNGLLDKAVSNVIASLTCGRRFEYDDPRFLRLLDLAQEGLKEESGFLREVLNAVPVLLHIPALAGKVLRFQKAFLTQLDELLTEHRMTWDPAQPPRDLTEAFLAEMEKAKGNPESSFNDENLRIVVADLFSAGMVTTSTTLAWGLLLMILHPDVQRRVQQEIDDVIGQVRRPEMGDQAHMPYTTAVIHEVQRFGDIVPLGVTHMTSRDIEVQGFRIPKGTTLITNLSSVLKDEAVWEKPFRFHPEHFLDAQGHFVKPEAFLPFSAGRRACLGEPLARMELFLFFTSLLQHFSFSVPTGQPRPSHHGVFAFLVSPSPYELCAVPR
Voltage-gated inwardly rectifying potassium channel KCNH2, sequence (Q12809 whole entry): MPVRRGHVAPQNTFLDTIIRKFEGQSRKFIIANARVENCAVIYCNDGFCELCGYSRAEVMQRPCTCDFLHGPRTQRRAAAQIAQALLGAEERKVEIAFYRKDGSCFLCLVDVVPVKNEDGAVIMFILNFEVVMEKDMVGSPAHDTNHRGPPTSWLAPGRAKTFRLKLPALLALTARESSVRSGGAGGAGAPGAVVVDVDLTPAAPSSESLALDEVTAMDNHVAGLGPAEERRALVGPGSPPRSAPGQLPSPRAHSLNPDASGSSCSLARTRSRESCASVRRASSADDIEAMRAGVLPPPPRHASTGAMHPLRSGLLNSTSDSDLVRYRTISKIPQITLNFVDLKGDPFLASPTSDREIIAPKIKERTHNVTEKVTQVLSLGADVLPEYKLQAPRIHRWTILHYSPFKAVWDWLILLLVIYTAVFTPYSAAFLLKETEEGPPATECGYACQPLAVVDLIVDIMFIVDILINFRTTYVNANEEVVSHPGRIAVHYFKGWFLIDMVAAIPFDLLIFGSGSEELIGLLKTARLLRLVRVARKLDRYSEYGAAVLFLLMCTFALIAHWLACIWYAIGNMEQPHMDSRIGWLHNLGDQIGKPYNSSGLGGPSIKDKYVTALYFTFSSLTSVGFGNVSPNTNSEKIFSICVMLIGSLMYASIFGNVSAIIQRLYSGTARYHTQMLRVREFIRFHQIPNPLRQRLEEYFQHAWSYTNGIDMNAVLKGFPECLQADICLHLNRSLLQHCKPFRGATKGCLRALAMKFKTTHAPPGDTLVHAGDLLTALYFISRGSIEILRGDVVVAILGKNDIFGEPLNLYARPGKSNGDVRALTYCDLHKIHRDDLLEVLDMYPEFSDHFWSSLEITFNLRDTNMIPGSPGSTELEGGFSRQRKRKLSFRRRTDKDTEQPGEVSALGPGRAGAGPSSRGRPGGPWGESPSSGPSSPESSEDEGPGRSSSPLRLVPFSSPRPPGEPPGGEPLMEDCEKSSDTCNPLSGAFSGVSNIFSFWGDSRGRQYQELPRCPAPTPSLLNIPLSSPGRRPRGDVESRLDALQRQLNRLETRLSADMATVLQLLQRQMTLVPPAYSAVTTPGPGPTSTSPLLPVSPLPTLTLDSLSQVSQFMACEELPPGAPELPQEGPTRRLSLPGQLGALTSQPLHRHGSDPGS
DNA gyrase subunit B, sequence (P0A0K8 whole entry): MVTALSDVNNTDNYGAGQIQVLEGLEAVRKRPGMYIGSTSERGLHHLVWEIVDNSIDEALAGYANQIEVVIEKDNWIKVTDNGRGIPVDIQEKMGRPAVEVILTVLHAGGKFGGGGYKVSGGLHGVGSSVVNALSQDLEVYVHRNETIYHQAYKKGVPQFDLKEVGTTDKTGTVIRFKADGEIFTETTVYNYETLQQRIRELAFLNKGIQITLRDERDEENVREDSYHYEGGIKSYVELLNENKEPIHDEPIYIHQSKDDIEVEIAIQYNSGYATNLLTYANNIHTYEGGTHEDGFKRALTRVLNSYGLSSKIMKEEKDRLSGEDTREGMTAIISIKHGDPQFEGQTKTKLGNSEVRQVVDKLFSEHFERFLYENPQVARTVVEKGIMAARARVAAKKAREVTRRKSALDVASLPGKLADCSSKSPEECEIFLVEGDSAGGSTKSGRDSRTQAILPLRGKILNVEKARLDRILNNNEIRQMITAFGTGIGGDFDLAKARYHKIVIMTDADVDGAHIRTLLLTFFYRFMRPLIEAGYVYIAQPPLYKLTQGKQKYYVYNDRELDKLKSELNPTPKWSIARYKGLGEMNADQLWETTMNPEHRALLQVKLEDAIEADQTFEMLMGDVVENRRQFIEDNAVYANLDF

**Q.** What does the source list for `COC[C@H](C)NC(=O)c1nc(N2CC[C@@H](NC(=O)c3[nH]c(C)c(Cl)c3Cl)[C@@H](OC)C2)sc1C(=O)O` [AZD-5099]?
**A.** fold change (FC) [1]: 2; MIC [2]: 0.016 µg/mL (≈ 0.0292 µM); IC50 [3]: 59 µM; MIC [4]: 0.5 µg/mL (≈ 0.912 µM); fraction unbound [5]: 0.034; MIC [6]: 0.016 µg/mL (≈ 0.0292 µM); MIC [7]: 0.03 µg/mL (≈ 0.0547 µM); MIC [8]: 0.13 µg/mL (≈ 0.237 µM); MIC [9]: 0.016 µg/mL (≈ 0.0292 µM); MIC [10]: 0.13 µg/mL (≈ 0.237 µM); Ratio [11]: 8; inhibition (INH) [12]: Not Active; Ratio [13]: 16; MIC [14]: 0.13 µg/mL (≈ 0.237 µM); MIC90 [15]: 0.015 µg/mL (≈ 0.0273 µM); clearance [16]: 10 mL/min/kg; Ratio [17]: 8; MIC [18]: 0.5 µg/mL (≈ 0.912 µM); MIC [19]: < 0.008 µg/mL; MIC [20]: 0.25 µg/mL (≈ 0.456 µM); MIC [21]: 0.06 µg/mL (≈ 0.109 µM); MIC [22]: 0.057 µg/mL (≈ 0.104 µM); inhibition (INH) [23]: Not Active; deltalog10CFU [24]: 1.51; inhibition (INH) [25]: Not Active; clearance [26]: 14 mL/min/kg; IC50 [27]: < 0.01 µM; MIC [28]: 0.036 µg/mL (≈ 0.0656 µM); MIC [29]: 0.5 µg/mL (≈ 0.912 µM); Ratio [30]: 16; bioavailability [31]: 100%; solubility [32]: 960 µM (≈ 527 µg/mL); MIC90 [33]: 0.015 µg/mL (≈ 0.0273 µM); inhibition (INH) [34]: Not Active; Ratio [35]: 2.3; Ratio [36]: 8; MIC [37]: 24 µg/mL (≈ 43.8 µM); pKa [38]: 4.2; MIC [39]: 0.25 µg/mL (≈ 0.456 µM); inhibition [40]: Dose-dependent effect; EC50 [41]: > 200 µM; Ratio [42]: 8; bioavailability [43]: 81%
